From PubChem
Shown are actives, neighbours in structure and some others; about 5.2% of the full set was active somewhere.
EBNA-1 inhibitor: EBNA-1 DNA-binding inhibitors, primary screen, biochemical, fluorescence polarization. inhibition, % at 14.8 µM. 0.34% of 300,000 active. AID 1950, 2009; in the data active = inhibition above about 28%
PfM18AAP inh-1: PfM18AAP inhibitors, malaria aminopeptidase, primary screen, biochemical, QFRET, recombinant enzyme; M18 aspartyl aminopeptidase (Plasmodium falciparum 3D7); H-Glu-NHMec fluorogenic cleavage; inhibition, % at 7.35 µM; 1.2% of 290,000 active;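 active = inhibition above the campaign mean inhibition over all tested compounds plus 3 SD, cut at about 28% in these data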
NS3 helicase inh: inhibitors of HCV NS3 helicase, primary screen, biochemical, Cy5 molecular beacon fluorescence; Hepatitis C virus NS3 helicase; NS3 helicase DNA unwinding; inhibition, % at 10.9 µM; 0.56% of 290,000 active;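 active = inhibition above the mean of all tested compounds plus 3 SD, set per campaign, cut at about 35% in these data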
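Control set: DMSO versus 110 µM thioflavine S; Material: NS3 helicase fragment of HCV; Measured by: Cy5 fluorescence at 0 and 60 min, beacon hairpin quenching; Read-out basis: percent inhibition from t60/t0 fluorescence ratio; Times: reaction time 60 min, 25 °C; Repeats: single replicate; Compound dosing: single dose, 10.9 µM nominal final, DMSO 0.8% final.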
HCV core dimer: inhibitors of HCV core protein dimerization, primary screen, biochemical, TR-FRET, high-throughput; inhibition, % at 5 µM; 0.33% of 300,000 active; TR-FRET GST/Flag-core106 dimerization, 1536-well; AID 1899, 2009;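 active = inhibition above the mean of all tested compounds plus 3 SD, set per screening campaign, cut at about 45% in these data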
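System – GST-tagged and Flag-tagged HCV core protein residues 1-106 · Repeats – one well for each compound · Technique – TR-FRET 671 and 617 nm emission · Doses – one concentration, 5 µM, in 0.5% DMSO · Times – 4 h, 22.5 °C incubation · Also added – Eu donor and XL665 acceptor anti-tag antibodies · Measure – percent inhibition of core106 dimerization signal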
ALR inh: inhibitors of human ALR sulfhydryl oxidase, primary screen, biochemical, H2O2 detection, HRP-luminol luminescence, single point; FAD-linked sulfhydryl oxidase ALR (Homo sapiens), P55789; purified ALR, DTT oxidation; inhibition, % (test concentration not listed); 3.8% of 290,000 active;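 active = mean replicate inhibition above about 79%, with every replicate also reaching it, limit read from the data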
Target sequence (P55789 whole entry, looked up): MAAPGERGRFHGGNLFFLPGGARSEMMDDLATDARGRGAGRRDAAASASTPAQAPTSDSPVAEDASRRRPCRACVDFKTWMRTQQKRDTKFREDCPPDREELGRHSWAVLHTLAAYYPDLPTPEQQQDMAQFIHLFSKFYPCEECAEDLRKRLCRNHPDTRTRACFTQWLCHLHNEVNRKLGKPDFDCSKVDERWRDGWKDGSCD
ZTA DNA inh: blocks Epstein-Barr virus ZTA, an EBNA-1 counter-screen; AID 2234; P03206; 0.15% of 320,000 active; ZTA-DNA binding, fluorescence polarization; inhibition, % at 11 µM; in the data active = inhibition above about 33%
Target sequence (P03206 whole entry, looked up): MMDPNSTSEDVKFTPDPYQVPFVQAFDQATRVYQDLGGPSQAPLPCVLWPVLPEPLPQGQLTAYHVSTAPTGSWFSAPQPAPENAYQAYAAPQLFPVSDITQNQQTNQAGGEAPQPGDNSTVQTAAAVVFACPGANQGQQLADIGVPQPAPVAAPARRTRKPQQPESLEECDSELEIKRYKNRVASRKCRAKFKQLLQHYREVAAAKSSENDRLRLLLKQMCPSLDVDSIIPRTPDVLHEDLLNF
PfM18AAP inh-2: PfM18AAP inhibitors, malaria aminopeptidase, confirmation, biochemical, QFRET, recombinant enzyme, triplicate | inhibition, % at 7.35 µM | H-Glu-NHMec fluorogenic cleavage | 28% of 2,400 active | shares compounds with PfM18AAP inh-1 | AID 2170, 2009;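 active = mean inhibition over replicate wells above the hit cutoff set for the earlier primary screen, cut at about 29% in these data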
CTSL1 counter: cathepsin L1 inhibitors, retest, confirmation, counter-screen for PFM18AAP inhibitor project, biochemical, QFRET, triplicate; shares compounds with PfM18AAP inh-1; purified cathepsin L1, Z-Leu-Arg-MCA fluorescence; inhibition, % at 5.96 µM; 2,400 tested, under 10 active;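 active = average inhibition across replicates above the hit cutoff set in the earlier primary screen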
Hits are given with their value; – = inactive; · = no result given.

SMILES | EBNA-1 inhibitor | PfM18AAP inh-1 | NS3 helicase inh | HCV core dimer | ALR inh | ZTA DNA inh | PfM18AAP inh-2 | CTSL1 counter
CCc1nnc(NC(=O)CSc2nnc(CNC(=O)c3ccc(OC)c(OC)c3)o2)s1 | – | 42 | – | – | – | – | – | –
O=C(O)c1ccc(-n2c(O)c(C=C3N=c4ccccc4=N3)sc2=S)cc1 | – | 51 | – | – | 99 | – | – | –
O=C(NNc1nc2ccccc2s1)Nc1ccc(Cl)c(Cl)c1 | – | 60 | – | – | – | – | 49 | –
CSCCC(NC(=O)c1ccco1)C(=O)N1CCN(c2ccccc2O)CC1 (centres undefined) | · | · | · | · | – | – | · | ·
COc1ccc(C)cc1NC(=O)C1CCCN(S(=O)(=O)c2cccc3cccnc23)C1 (centres undefined) | – | – | – | – | – | – | · | ·
COc1cc(/C=N/Nc2ccc(Cl)nn2)cc(OC)c1O | – | 39 | – | – | 95 | – | – | –
CC(C)(C)c1cc[n+](-c2[nH]c(=O)sc2/C=N/NC([S-])=Nc2ccccc2)cc1 | – | 35 | – | – | – | – | – | –
Cc1cc(-c2ccc(Cl)cc2Cl)c(C#N)c(=O)[nH]1 | – | – | – | – | – | – | · | ·
O=C(O)CC1Sc2nnc(COc3ccc(Cl)cc3)n2N=C1c1ccccc1 (centres undefined) | – | – | – | – | – | – | · | ·
c1cn2c(NC3CCCCC3)c(-c3ccc(SC4CCCCC4)cc3)nc2cn1 | – | · | · | – | · | – | · | ·
CCSc1nc(O)cc(=O)[nH]1 | – | – | – | – | – | – | · | ·
COc1ccc(CN2CN(c3ccc(Cl)cc3)C(=O)N(n3cnnc3)C2)cc1 | – | 51 | – | – | – | – | 40 | –
Cc1sc(-n2c(C)cc(/C=N/n3cnnc3)c2C)c(C#N)c1C | – | 36 | – | – | – | – | – | –
Cc1ccc(/C=N/n2c(C3CCCCC3)n[nH]c2=S)cc1 | – | – | – | – | – | – | · | ·
Cc1cc(C)c2c(=O)n(CC(=O)Nc3cccc(Cl)c3C)sc2n1 | – | 63 | – | – | – | – | 41 | –
CCCN(C(=O)c1cc(S(=O)(=O)N(C)c2ccc(OCC)cc2)ccc1C)C1CCS(=O)(=O)C1 (centres undefined) | · | · | · | · | – | – | · | ·
Cc1ccn2c(C(=O)NN=C3CCCCCCC3)c(C)nc2c1 | – | – | – | – | – | – | · | ·
COC(=O)/C=c1\sc2ncnn2c1=O | – | 38 | – | – | – | – | – | –
Cc1cc(C)n2c(=S)[nH]nc2n1 | – | 81 | – | – | · | – | 72 | –
O=C(O)c1ccc(O)c(O)c1 | – | 79 | – | – | 98 | – | 65 | –
COc1ccc(-n2c(O)c(/C=N/Nc3nc(C)cc(C)n3)c3ccccc3c2=O)cc1OC | – | 34 | – | – | – | – | – | –
C/C(=N\Nc1ccc2nncn2n1)c1cccs1 | – | 40 | – | – | – | – | – | –
Clc1cnc2nc(SC/C=C/c3ccccc3)[nH]c2c1 | – | – | – | – | – | – | · | ·
Cn1ccsc1=NC(=O)c1cc(S(=O)(=O)N2CCOCC2)ccc1F | – | · | · | – | · | – | · | ·
c1ccc(NCn2cncn2)nc1 | – | 87 | – | – | – | – | 66 | –
C(=C\c1ccco1)/C=N/n1cnnc1 | – | 58 | – | – | – | – | – | –
COc1ccc(C(=O)N(C)Cc2ccc(C)o2)cc1OC1CCN(C(C)=O)CC1 | – | – | – | – | – | – | · | ·
